Source: PubChem
The list is not random: actives were taken first. Their share in the collection is about 5.3%.
Calb FLC: affects C. albicans growth with fluconazole; C. albicans CaCi-2 (fluconazole-resistant clinical isolate) + fluconazole, Alamar Blue growth, 48 h; AID 1979; hit rate 0.57% among 300,000; growth inhibition, % (concentration not given with the values);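 active = growth inhibition above about 58% in most replicates, limit read from the data, passing the limit was not always enough; inconclusive = exactly half the replicates above a set limit; inactive = most replicates below a set limit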;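 also: all wells also contain fluconazole at 8 µg/ml as a sub-toxic cotreatment; 0% = median of DMSO wells and 100% = median of geldanamycin control wells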
Mdm2 MdmX PPI: disrupts the human Mdm2-MdmX interaction; O15151+Q00987; SaOS-2 split-luciferase Mdm2/MdmX complementation, luminescence; inhibition, % at 8 µM; hit rate 3% among 330,000; AID 485346;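 active = inhibition of at least 50% at 8 µM in the primary screen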
Target sequence (O15151 whole entry, looked up): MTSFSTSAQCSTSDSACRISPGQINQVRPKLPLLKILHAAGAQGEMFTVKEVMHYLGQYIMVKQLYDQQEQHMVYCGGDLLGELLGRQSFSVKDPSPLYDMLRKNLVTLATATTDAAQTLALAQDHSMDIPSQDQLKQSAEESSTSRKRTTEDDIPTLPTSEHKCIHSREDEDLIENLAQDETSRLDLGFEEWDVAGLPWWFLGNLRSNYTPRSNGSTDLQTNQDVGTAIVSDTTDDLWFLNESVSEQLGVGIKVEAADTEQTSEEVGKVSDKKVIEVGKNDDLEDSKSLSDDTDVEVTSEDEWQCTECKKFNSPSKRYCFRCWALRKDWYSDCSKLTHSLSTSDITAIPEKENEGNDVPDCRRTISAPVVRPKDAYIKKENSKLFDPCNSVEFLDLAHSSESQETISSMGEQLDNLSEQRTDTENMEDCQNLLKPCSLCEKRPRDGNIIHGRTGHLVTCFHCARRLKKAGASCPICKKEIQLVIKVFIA
Target sequence (Q00987 whole entry, looked up): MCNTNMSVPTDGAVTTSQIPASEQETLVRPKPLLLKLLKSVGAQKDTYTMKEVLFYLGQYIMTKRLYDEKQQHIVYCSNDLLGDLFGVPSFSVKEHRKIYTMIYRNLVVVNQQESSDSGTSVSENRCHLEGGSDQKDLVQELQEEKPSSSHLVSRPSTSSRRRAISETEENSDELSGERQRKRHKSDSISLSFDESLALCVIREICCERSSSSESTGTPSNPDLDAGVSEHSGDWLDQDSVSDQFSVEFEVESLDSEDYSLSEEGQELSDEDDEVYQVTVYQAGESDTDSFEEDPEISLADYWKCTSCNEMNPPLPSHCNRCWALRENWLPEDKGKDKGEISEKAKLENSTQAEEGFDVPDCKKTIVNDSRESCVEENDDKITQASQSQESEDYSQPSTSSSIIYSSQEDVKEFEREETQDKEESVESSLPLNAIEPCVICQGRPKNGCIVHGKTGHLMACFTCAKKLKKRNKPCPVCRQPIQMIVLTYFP
T cruzi inh: blocks replication of Trypanosoma cruzi; AID 1885; hit rate 1.4% among 300,000; T. cruzi beta-gal in NIH3T3, luminescence, 90 h; inhibition, % (concentration not given with the values);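 active = mean inhibition across valid replicates above about 55%, limit read from the data; inconclusive = mean below that limit but half or more replicates reach it; inactive = mean below it, under half of replicates reach it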;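 also: signal also drops with host cell toxicity which is not excluded here; 0% = plate median of DMSO wells and 100% = zero luminescence signal; higher percent means less beta-gal luminescence so fewer parasites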
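System – NIH/3T3 host cells with β-galactosidase reporter T. cruzi · Doses – single 50 nL compound addition per well in DMSO · Reagent – 5000 T. cruzi trypomastigotes/well · Medium – Low-serum DMEM with 2% FBS · Timing – ≥90 h infection period, 3 h prior cell attachment · Evaluation – parasite load inhibition, % · Technique – GalScreen luminescence, 60 min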
NALP3 yeast inh: NALP3 inhibition in yeast | hit rate 0.39% among 330,000 | inhibition, % at 10 µM | Yeast reconstituted NLRP3/ASC/caspase-1, beta-gal luminescence, 24 h;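 active = inhibition of 50% or more; inactive = inhibition below 50%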;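 also: plate controls were induced DMSO wells for no effect and uninduced yeast grown without galactose for full effect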
CSC inhib: blocks cancer stem cells; cancer stem cell-like cells viability, luminescence; hit rate 1.1% among 300,000; inhibition, % at 7.5 µM; in the data active = inhibition above about 75%; inconclusive = no clear call, values can overlap the other calls; tested in HMLE shEcad cells
Beta apoptosis: beta cell apoptosis inhibition; INS-1E cytokine-induced death, ATP luminescence, 48 h; percent of positive-control rescue, neutral wells zero; protection from apoptosis, % (concentration not given with the values); hit rate 0.8% among 300,000; AID 435005;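 active = Every replicate reaches about 75%, or at least half do and their mean reaches it too, limit read from the data; inconclusive = At least half of replicates reach the limit but their mean does not; inactive = Under half of replicates reach the limit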;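 also: 0% = cytokine-treated negative control wells and 100% = positive control rescue; higher means more ATP so stronger rescue from cytokine killing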
Mdm2-MdmX conf: confirmation of human Mdm2/MdmX interaction inhibitors; shares compounds with Mdm2 MdmX PPI; Mdm2-MdmX binding, luminescent assay; inhibition, % at 8 µM; hit rate 55% among 10,000; AID 489028; in the data active = inhibition above about 40%
Full FLuc ctr: counter-screen for Mdm2/MdmX inhibitors: full-length luciferase; AID 504607; shares compounds with Mdm2 MdmX PPI; inhibition, % at 8 µM; hit rate 77% among 6,200; SaOS-2 full-length luciferase counterscreen, luminescence;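 active = mean inhibition at 8 µM reaching about 37%, which flags the compound as non-specific, limit read from the data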;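 also: p53-null SaOS-2 cells with luciferase driven by a doxycycline-inducible promoter; compound on cells about two nights before reading with doxycycline added after day one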
An asterisk follows results filed as active; ? = inconclusive; · = no result shown.

SMILES | Calb FLC | Mdm2 MdmX PPI | T cruzi inh | NALP3 yeast inh | CSC inhib | Beta apoptosis | Mdm2-MdmX conf | Full FLuc ctr
Cc1cccc(N=c2oc3cc(O)ccc3cc2C(N)=O)c1 | ? | 50.4* | 9.9 | -1.0 | 8.2 | -0.6 | -36.6 | ·
CC(C)c1onc(C(=O)N2CCN(c3ccccc3)CC2)c1[N+](=O)[O-] | 0.8 | 20.8 | ? | -1.5 | -10.6 | -9.9 | · | ·
Cc1cc(C)c(C(=O)NC2CCCc3c2cnn3-c2cccc(C)c2C)o1 (centres undefined) | 3.2 | 78.3* | 27.6 | -10.1 | 23.0 | 5.1 | 74.7* | 42.9*
O=C(CSc1nc2ccccc2s1)N/N=C/c1ccccc1C(=O)O | -21.4 | 66.0* | -7.9 | -16.9 | 3.6 | -7.4 | 81.8* | 118.5*
CC(=C/c1ccccc1)/C=N/n1c(-c2ccncc2)n[nH]c1=S | -5.8 | 73.6* | -15.2 | 20.6 | -27.7 | -28.0 | 78.2* | 53.2*
NS(=O)(=O)c1ccc(NC(=O)COC(=O)c2cc3ccccc3cc2O)cc1 | 22.3 | 10.0 | -9.2 | -9.4 | -23.5 | -10.5 | · | ·
CC(C)c1cc(C(C)C)c(S(=O)(=O)N2c3ccccc3[C@@]3(Br)C[C@H]4C(=O)N[C@@H](Cc5ccccc5)C(=O)N4[C@@H]23)c(C(C)C)c1 | 1.4 | 59.2* | 54.7* | 14.6 | -20.3 | · | 27.2 | 106.1*
COc1ccc(NC(=O)CN2CCN(c3ccc(F)cc3)CC2)cc1 | -2.1 | -10.8 | -3.9 | 14.7 | -10.5 | -5.5 | · | ·
COc1ccc(N2CC(C(=O)N/N=C/c3c[nH]c4ccccc34)CC2=O)cc1 (centres undefined) | -10.1 | -6.4 | -2.1 | -0.6 | 2.5 | -8.5 | · | ·
Cc1ccc(Cl)cc1N1CCN(Cc2nc3c(c(=O)[nH]c(=O)n3C)n2Cc2ccccc2F)CC1 | 1.4 | 51.1* | 37.8 | 17.8 | 117.8* | -15.6 | 35.2 | 77.2*
Cc1cccc(NC(=S)NCCC(c2ccccc2)c2ccccc2)c1 | -14.3 | 53.2* | 35.0 | 19.7 | 39.5 | 10.3 | 6.7 | ·
Cc1ccc(NS(=O)(=O)c2cc(NC(=O)c3ccc4c(c3)NC(=O)CS4)ccc2C)c(C)c1 | 1.9 | 36.0 | 15.8 | 0.6 | 38.9 | 15.1 | · | ·
Cc1nn(CC(=O)Nc2ccc3c(c2)OCO3)c(C)c1Cl | -4.8 | -9.3 | -4.3 | -10.8 | -0.8 | -0.1 | · | ·
COc1ccccc1Nc1c2ccccc2nc2ccccc12 | -3.3 | 53.5* | 48.3 | 16.1 | 22.2 | 33.3 | 48.2* | 69.4*
Cc1ccn2c(Nc3ccccc3C)c(-c3ccccn3)nc2c1 | 55.4 | 85.1* | 49.6 | 45.9 | 57.8 | 94.1* | 52.0* | 31.7
O=C(CSc1nc(-c2cccs2)nc2ccccc12)NC1CCS(=O)(=O)C1 (centres undefined) | · | 61.2* | · | 8.7 | 0.4 | -2.7 | 0.9 | ·
CCCN1C(=O)C(=O)c2cc(C)ccc21 | · | 60.4* | · | -0.5 | · | -4.9 | 6.8 | ·
CCNC(=S)N1CC(C)OC(C)C1 (centres undefined) | -9.5 | 9.9 | -20.4 | 8.3 | -11.1 | -1.1 | · | ·
COc1ccc(CCn2c(C)cc(C(=O)CCl)c2C)cc1OC | -26.4 | 74.3* | 47.0 | -31.6 | 47.4 | 0.0 | 27.4 | ·
c1ccc(-c2nnc(-c3ccccn3)c(-c3ccccn3)n2)nc1 | -0.8 | 30.1 | -10.3 | 9.7 | -5.8 | -0.4 | · | ·
N#Cc1ncc(-c2ccc3c(c2)OCCOCCOCCOCCOCCO3)nc1C#N | -4.5 | 71.5* | 4.6 | 21.6 | 30.9 | -1.2 | 60.6* | 11.0
CCN1C(=O)[C@H]2[C@@H](c3ccc(-c4ccc(Cl)c(Cl)c4)cc3)N[C@@](CC(C)C)(C(=O)OC)[C@H]2C1=O | 3.7 | 36.0 | 7.7 | 7.0 | 15.5 | -4.2 | · | ·
O=C(c1cccs1)N1CCc2c([nH]c3ccccc23)C1c1ccccn1 (centres undefined) | -1.1 | 10.8 | 7.8 | 4.9 | 3.3 | -6.9 | · | ·
COc1ccc(N2CCc3c(C)nc4c(OC)cc(OC)cc4c32)cc1 | -6.4 | 50.5* | 72.6* | 6.5 | · | · | 33.6 | ·
Cc1ccc(C(=O)O/N=C(\N)c2ccccn2)cc1 | -1.6 | 90.6* | 3.8 | 19.5 | 16.9 | -0.7 | 89.3* | 34.0
SMILES | Calb FLC | Mdm2 MdmX PPI | T cruzi inh | NALP3 yeast inh | CSC inhib | Beta apoptosis | Mdm2-MdmX conf | Full FLuc ctr
O=C(COc1cccnc1[N+](=O)[O-])Nc1ccccc1Sc1ccccc1 | -11.5 | -18.4 | 18.0 | 22.0 | -7.0 | -4.1 | · | ·
COc1ccc(-c2csc(NC(=S)NC(=O)c3ccco3)n2)cc1Br | 1.3 | 82.2* | -7.7 | 8.1 | 71.6 | 12.5 | 55.5* | 23.1
CN(Cc1ccccc1F)C(=O)C1CCCN(C(=O)c2ccc(Cl)cc2)C1 (centres undefined) | · | 25.1 | · | 11.9 | · | · | · | ·
COc1cc(OC)cc(C(=O)NC(=S)Nc2nc(-c3cc4ccccc4o3)cs2)c1 | -1.0 | 64.8* | -3.2 | 10.5 | 6.2 | 3.6 | 0.3 | ·
N#CC1(NC(=O)COC(=O)CCCN=C2NS(=O)(=O)c3ccccc32)CCCCC1 | 4.2 | 13.9 | -11.0 | 4.3 | -15.2 | -0.5 | · | ·
NC(=O)N/N=C/c1ccc(-c2cccc(C(F)(F)F)c2)o1 | 18.5 | 4.8 | 7.6 | 20.2 | 8.4 | -9.3 | · | ·
CCOC(=O)C[C@H]1c2ccccc2S(=O)(=O)N1Cc1ccc(Cl)cc1 | 0.7 | -1.9 | -7.4 | 9.0 | -9.4 | 1.0 | · | ·
CC(=O)OC(COc1cccc(C)c1)Cn1cnc2ccccc21 (centres undefined) | -0.8 | 17.7 | -4.4 | -0.1 | -13.5 | 7.0 | · | ·
Cn1cc(CN(CCCN2CCOCC2)C(=S)Nc2cccc(Cl)c2)c2ccccc21 | 3.3 | 24.7 | 23.2 | 9.8 | 8.6 | -4.5 | · | ·
COc1ccc(NC(=O)C2CC(=O)N/C(=N/N=C/c3ccccc3)S2)cc1 (centres undefined) | -2.8 | 79.2* | -7.7 | 2.1 | -11.3 | -8.2 | 59.2* | 90.7*
O=C(NCc1nc2ccccc2[nH]1)C1=C[C@H](C2CCCCC2)C[C@H](OCCCCO)O1 | 4.6 | -3.6 | -3.6 | 6.3 | 11.5 | 5.3 | · | ·
COc1cc(OC)c2c(-c3cccc(-c4ccc(OC)c(F)c4)c3)cc(=O)oc2c1 | · | 67.6* | · | · | · | · | 48.9* | 104.3*
O=C(COc1ccccc1F)N1N=C(c2cccs2)CC1c1ccco1 (centres undefined) | · | 0.8 | · | 16.4 | · | · | · | ·
CC(=O)c1c(C)[nH]c(C(=O)OCC(=O)NNC(=O)c2ccc([N+](=O)[O-])cc2)c1C | · | 13.3 | · | 12.0 | -18.1 | -0.2 | · | ·
COC(=O)c1c(NC(=O)c2nc3ccccc3s2)sc2c1CC(C)(C)NC2(C)C | -4.1 | 97.6* | 49.9 | 15.2 | 67.8 | · | 63.5* | 53.4*
Cc1cc(C)cc(C(=O)N2CC(=O)Nc3ccccc32)c1 | 7.0 | 58.4* | 15.4 | 0.3 | 51.2 | 21.8 | 59.5* | 77.4*
